Test results from ChEMBL document CHEMBL4257459, “Synergistic antifungal effect of cyclized chalcone derivatives and fluconazole against Candida albicans” (2017).
In brackets after ≈: the same amount, converted by molar mass.

What was measured:
[1] = tested on: Candida albicans; assay: Inhibition of ABC efflux pumps in fluconazole susceptible Candida albicans 004gr assessed as reduction in energy-dependent rhodamine 6G efflux in presence of 0.1 M glucose after 25 mins by fluorescence assay relative to control
Outline: (§1)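 Cells grown in TSB at 37 °C for 8 h, washed, resuspended in glucose-free PBS at 1 × 10^8 cells. De-energized 45 min with 5 mM deoxyglucose plus 5 mM dinitrophenol. […] Washed, sampled 5–25 min, then 0.1 M glucose added. Absorbance 527 nm, R6G from standard curve.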

[2] = tested on: Candida albicans; assay: Antifungal activity against fluconazole resistant Candida albicans A171 by CLSI protocol based broth microdilution method; type: functional
Outline: (§2)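 Broth microdilution per CLSI M27-A3 against clinical C. albicans isolates. Strains sub-cultured at least twice on Tryptone Soya Agar, 37 °C, 48 h. Compounds dissolved in DMSO at 2000 μg mL–1 stock. Fluconazole positive control, plus culture, media and vehicle controls. Run in duplicate; MIC in μg mL–1.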

[3] = tested on: Candida albicans; assay: Antifungal activity against fluconazole susceptible Candida albicans 0072gr by CLSI protocol based broth microdilution method; type: functional
Outline: (§3)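 Clinical isolates and control strain subcultured at least twice on TSA, 37 °C, 48 h. MICs by CLSI M27-A3 broth microdilution; compounds dissolved in DMSO to 2000 μg mL–1 stock. Fluconazole positive control, culture, media and DMSO vehicle controls in each run. Duplicate experiments; MIC in μg mL–1.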

[4] = tested on: Candida albicans; assay: Antifungal activity against fluconazole resistant Candida albicans A171 in presence of fluconazole by CLSI protocol based broth microdilution method; type: functional
Outline: (§4)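 Checkerboard-style combination with fluconazole at a 1 : 1 ratio, over concentrations 2–4 fold below each agent's MIC alone, by CLSI broth microdilution. Fractional inhibitory concentration index calculated and interpreted as synergy (<0.5), additive (0.5–1), indifferent or antagonistic.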

[5] = tested on: Candida albicans; assay: Antifungal activity against Candida albicans ATCC 90028 in presence of fluconazole by CLSI protocol based broth microdilution method; type: functional
[6] = tested on: Candida albicans; assay: Inhibition of ABC efflux pumps in fluconazole susceptible Candida albicans 002B1 assessed as reduction in energy-dependent rhodamine 6G efflux in presence of 0.1 M glucose after 25 mins […] relative to control
[7] = tested on: Candida albicans; assay: Antifungal activity against fluconazole resistant Candida albicans 167-1 by CLSI protocol based broth microdilution method; type: functional; outline: as §2
[8] = tested on: Candida albicans; assay: Antifungal activity against fluconazole susceptible Candida albicans 004B1 in presence of fluconazole by CLSI protocol based broth microdilution method; type: functional
[9] = tested on: Candida albicans; assay: Inhibition of ABC efflux pumps in fluconazole susceptible Candida albicans 003gr assessed as reduction in energy-dependent rhodamine 6G efflux in presence of 0.1 M glucose after 25 mins […] relative to control
[10] = tested on: Candida albicans; assay: Antifungal activity against fluconazole susceptible Candida albicans 004gr in presence of fluconazole by CLSI protocol based broth microdilution method; type: functional
[11] = tested on: Candida albicans; assay: Antifungal activity against fluconazole susceptible Candida albicans 0072gr in presence of fluconazole by CLSI protocol based broth microdilution method; type: functional
[12] = tested on: Candida albicans; assay: Antifungal activity against fluconazole susceptible Candida albicans 002B1 by CLSI protocol based broth microdilution method; type: functional; outline: as §3
[13] = tested on: Candida albicans; assay: Inhibition of ABC efflux pumps in fluconazole resistant Candida albicans 167-1 assessed as reduction in energy-dependent rhodamine 6G efflux in presence of 0.1 M glucose after 25 mins […] relative to control
[14] = tested on: Candida albicans; assay: Antifungal activity against fluconazole resistant Candida albicans 167-2 in presence of fluconazole by CLSI protocol based broth microdilution method; type: functional; outline: as §4
[15] = tested on: Candida albicans; assay: Inhibition of ergosterol biosynthesis in fluconazole resistant Candida albicans A171 at 0.5 to 1 times MIC relative to control; type: functional
Outline: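 Total sterols quantified by alcoholic KOH extraction in cells grown in 50 ml TSB with compounds at MIC and ½ MIC; untreated and 8 μg mL–1 fluconazole controls. Spectral scan; ergosterol content from A281.5 and A230 absorbances, dilution factor and pellet weight, correcting for 24(28) DHE.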

[16] = tested on: Candida albicans; assay: Antifungal activity against Candida albicans ATCC 90028 by CLSI protocol based broth microdilution method; type: functional; outline: as §3
[17] = tested on: Candida albicans; assay: Antifungal activity against fluconazole susceptible Candida albicans 0079gr by CLSI protocol based broth microdilution method; type: functional; outline: as §3
[18] = tested on: Candida albicans; assay: Inhibition of ABC efflux pumps in fluconazole resistant Candida albicans 167-2 assessed as reduction in energy-dependent rhodamine 6G efflux in presence of 0.1 M glucose after 25 mins […] relative to control
[19] = tested on: Candida albicans; assay: Antifungal activity against fluconazole resistant Candida albicans 167-2 by CLSI protocol based broth microdilution method; type: functional; outline: as §2
[20] = tested on: Candida albicans; assay: Inhibition of ABC efflux pumps in fluconazole resistant Candida albicans A171 assessed as reduction in energy-dependent rhodamine 6G efflux in presence of 0.1 M glucose after 25 mins by fluorescence assay relative to control; outline: as §1
[21] = tested on: Candida albicans; assay: Antifungal activity against fluconazole susceptible Candida albicans 0079gr in presence of fluconazole by CLSI protocol based broth microdilution method; type: functional
[22] = tested on: Candida albicans; assay: Antifungal activity against fluconazole susceptible Candida albicans 004gr by CLSI protocol based broth microdilution method; type: functional; outline: as §3
[23] = tested on: Candida albicans; assay: Antifungal activity against fluconazole susceptible Candida albicans 003gr in presence of fluconazole by CLSI protocol based broth microdilution method; type: functional
[24] = tested on: Candida albicans; assay: Inhibition of ABC efflux pumps in fluconazole susceptible Candida albicans 0079gr assessed as reduction in energy-dependent rhodamine 6G efflux in presence of 0.1 M glucose after 25 mins by fluorescence assay relative to control; outline: as §1
[25] = tested on: Candida albicans; assay: Inhibition of ABC efflux pumps in fluconazole susceptible Candida albicans 004B1 assessed as reduction in energy-dependent rhodamine 6G efflux in presence of 0.1 M glucose after 25 mins by fluorescence assay relative to control; outline: as §1
[26] = tested on: Candida albicans; assay: Antifungal activity against fluconazole susceptible Candida albicans 002B1 in presence of fluconazole by CLSI protocol based broth microdilution method; type: functional
[27] = tested on: Candida albicans; assay: Inhibition of ABC efflux pumps in fluconazole susceptible Candida albicans 0072gr assessed as reduction in energy-dependent rhodamine 6G efflux in presence of 0.1 M glucose after 25 mins […] relative to control
[28] = tested on: Candida albicans; assay: Antifungal activity against fluconazole susceptible Candida albicans 004B1 by CLSI protocol based broth microdilution method; type: functional; outline: as §3
[29] = tested on: Candida albicans; assay: Inhibition of ergosterol biosynthesis in fluconazole susceptible Candida albicans ATCC 90028 at 0.5 to 1 times MIC relative to control; type: functional
Outline: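 ATCC90028 grown in 50 ml TSB with MIC and ½ MIC of compound; untreated and 8 μg mL–1 fluconazole controls. Sterols extracted by alcoholic KOH method and spectrophotometrically scanned; ergosterol % calculated from A281.5 and A230 (E values 290 and 518) with dilution factor, per pellet weight.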

[30] = tested on: Candida albicans; assay: Antifungal activity against fluconazole resistant Candida albicans 167-1 in presence of fluconazole by CLSI protocol based broth microdilution method; type: functional; outline: as §4
[31] = tested on: Candida albicans; assay: Antifungal activity against fluconazole susceptible Candida albicans 003gr by CLSI protocol based broth microdilution method; type: functional; outline: as §3

Compound	inhibition [1]	MIC [2]	MIC [3]	fractional inhibitory concentration index (FICI) [4]	fractional inhibitory concentration index (FICI) [5]	inhibition [6]	MIC [7]	fractional inhibitory concentration index (FICI) [8]	inhibition [9]	fractional inhibitory concentration index (FICI) [10]	fractional inhibitory concentration index (FICI) [11]	MIC [12]	inhibition [13]	fractional inhibitory concentration index (FICI) [14]	inhibition (INH) [15]	MIC [16]	MIC [17]	inhibition [18]	MIC [19]	inhibition [20]	also measured
NC(=S)N1N=C(c2ccccc2)CC1c1ccccc1 (configuration not stated)	< 20%	500 µg/mL (≈ 1780 µM)	125 to 500 µg/mL (≈ 444 to 1780 µM)	0.75 - 1.5	1.97 - 4.28	< 20%	500 µg/mL (≈ 1780 µM)	1.97 - 4.28	< 20%	1.97 - 4.28	1.97 - 4.28	125 to 500 µg/mL (≈ 444 to 1780 µM)	< 20%	0.75 - 1.5	49 - 94%	125 to 500 µg/mL (≈ 444 to 1780 µM)	125 to 500 µg/mL (≈ 444 to 1780 µM)	< 20%	500 µg/mL (≈ 1780 µM)	< 20%	fractional inhibitory concentration index (FICI) [21]: 1.97 - 4.28; MIC [22]: 125 to 500 µg/mL (≈ 444 to 1780 µM); fractional inhibitory concentration index (FICI) [23]: 1.97 - 4.28; inhibition [24]: < 20%; inhibition [25]: < 20%; fractional inhibitory concentration index (FICI) [26]: 1.97 - 4.28; inhibition [27]: < 20%; MIC [28]: 125 to 500 µg/mL (≈ 444 to 1780 µM); inhibition (INH) [29]: 66 - 99%; fractional inhibitory concentration index (FICI) [30]: 0.75 - 1.5; MIC [31]: 125 to 500 µg/mL (≈ 444 to 1780 µM)
c1ccc(C2=NOC(c3ccccc3)C2)cc1 (configuration not stated)	< 20%	16 to 31 µg/mL (≈ 71.7 to 139 µM)	4 to 31 µg/mL (≈ 17.9 to 139 µM)	0.531 - 0.56	0.75 - 2	< 20%	16 to 31 µg/mL (≈ 71.7 to 139 µM)	0.75 - 2	< 20%	0.75 - 2	0.75 - 2	4 to 31 µg/mL (≈ 17.9 to 139 µM)	< 20%	0.531 - 0.56	49 - 94%	4 to 31 µg/mL (≈ 17.9 to 139 µM)	4 to 31 µg/mL (≈ 17.9 to 139 µM)	< 20%	16 to 31 µg/mL (≈ 71.7 to 139 µM)	< 20%	fractional inhibitory concentration index (FICI) [21]: 0.75 - 2; MIC [22]: 4 to 31 µg/mL (≈ 17.9 to 139 µM); fractional inhibitory concentration index (FICI) [23]: 0.75 - 2; inhibition [24]: < 20%; inhibition [25]: < 20%; fractional inhibitory concentration index (FICI) [26]: 0.75 - 2; inhibition [27]: < 20%; MIC [28]: 4 to 31 µg/mL (≈ 17.9 to 139 µM); inhibition (INH) [29]: 66 - 99%; fractional inhibitory concentration index (FICI) [30]: 0.531 - 0.56; MIC [31]: 4 to 31 µg/mL (≈ 17.9 to 139 µM)
